# According to the RNAGym collection of RNA variant scans (doi:10.1126/science.aae0568):
# Fewer inactive variants are shown than the library holds.
# B1: tRNA (parent)
# chain: GUUCCGUUGGCGUAAUGGUAACGCGUCUCCCUCCUAAGGAGAAGACUGCGGGUUCGAGUCCCGUACGGAACG
# Variants of: B1
# Experiment: yeast fitness relative to wild type (ratio to wild type); higher = fitter; tRNA-Arg(CCU), competitive growth, 37 C, YPD
# In short: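 For this measurement, the tRNA-Arg(CCU) gene was varied by chemical synthesis at a 3% per-site mutation rate across 69 sites, and each variant was placed at the native genomic locus in Saccharomyces cerevisiae. The pooled strains went through a 24-hour competition in YPD at 37°C in six parallel replicates, with amplicons from start and end populations read by 100-nucleotide paired-end sequencing. Darwinian fitness relative to wild type followed from the change in each genotype's frequency. Genotypes needed ≥ 100 starting reads, and estimates < 0.5 were set to 0.5.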
row,Variant,yeast fitness
1,GUUCCGUUGGCGUAAUGGUAACGCGUCUCCCUCCUAAGGAGAAGACGGCGGGUUCGAGUCCUGUCCGGAACG [U47G C62U A65C],≤ 0.5
2,GUUCCGUUGGCGUAAUGGUAACGCGUCUCCCUCCUAAGGAGAAGACGGCGGGUUCGAGUCCUGUUCGGAACG [U47G C62U A65U],0.64
3,GUUCCGUUGGCGUAAUGGUAACGCGUCUCCCUCCUAAGGAGAAGACUACGGGUUCGAGUCCUGUACGGAACG [G48A C62U],1.01
4,GUUCCGUUGGCGUAAUGGUAACGCGUCUCCCUCCUAAGGAGAAGACCGCGGGUUCGAGUCCCGUACGGCACG [U47C A69C],1.07
5,GUUCCGUUGGCGUAAUGGUAACGCGUCUCCCUCCUAAGGAGAAGACUACGGGUUCGAGUCGCGUACGGAACG [G48A C61G],0.559
6,GUUCCGUUGGCGUAAUGGUAACGCGUCUCCCUCCUAAGGAGAAGACUACGAGUUCGAGUCCCGUACGGUACG [G48A G51A A69U],0.755
7,GUUCCGUUGGCGUAAUGGUAACGCGUCUCCCUCCUAAGGAGAAGACUACGGGUUCGACUCACGUACGGAACG [G48A G58C C61A],0.601
8,GUUCCGUUGGCGUAAUGGUAACGCGUCUCCCUCCUAAGGAGAAGACUACGGGUUCGAGUCCCAUACGGAUCG [G48A G63A A70U],0.811
9,GUUCCGUUGGCGUAAUGGUAACGCGUCUCCCUCCUAAGGAGAAGACUACGGCUUCGCGUCCAGUACGGAACG [G48A G52C A57C C62A],≤ 0.5
10,GUUCCGUUGGCGUAAUGGUAACGCGUCUCCCUCCUAAGGAGAAGACUACGGGUUCGAGUCCCAUACGGAACG [G48A G63A],0.887
11,GUUCCGUUGGCGUAAUGGUAACGCGUCUCCCUCCUAAGGAGAAGACCGCGGGUUCGAGUCCCGUACUGAACG [U47C G67U],0.86
12,GUUCCGUUGGCGUAAUGGUAACGCGUCUCCCUCCUAAGGAGAAGACCGCGGGUUCGAGUCCCGUACCGAACG [U47C G67C],0.886
13,GUUCCGUUGGCGUAAUGGUAACGCGUCUCCCUCCUAAGGAGAAGACGGCGGGUUCGAGUCCUGUACGGAACG [U47G C62U],0.633
14,GUUCCGUUGGCGUAAUGGUAACGCGUCUCCCUCCUAAGGAGAAGACGGCGGGUUCGAGACCCGUACGGAACG [U47G U59A],0.543
15,GUUCCGUUGGCGUAAUGGUAACGCGUCUCCCUCCUAAGGAGAAGACCGCCGGUUCGAGUCCCGUACGGAACG [U47C G50C],0.633
16,GUUCCGUUGGCGUAAUGGUAACGCGUCUCCCUCCUAAGGAGAAGACGGCGGGUUCGAGUCCCGUACGGUACG [U47G A69U],0.764
17,GUUCCGUUGGCGUAAUGGUAACGCGUCUCCCUCCUAAGGAGAAGACGGCGGGUUCGAGUCCCGUACGGCACG [U47G A69C],0.69
18,GUUCCGUUGGCGUAAUGGUAACGCGUCUCCCUCCUAAGGAGAAGACCGAGAGUUAGAGUACCGUACGGAACG [U47C C49A G51A C55A C60A],≤ 0.5
19,GUUCCGUUGGCGUAAUGGUAACGCGUCUCCCUCCUAAGGAGAAGACGGCGGGUUCGAGUCCCGCACGGAACG [U47G U64C],0.622

row,Variant,yeast fitness
1,GUUCCGUUGGCGUAAUGGUAACGCGUCUCCCUCCUAAGGAGAAGACUACGGGUACGAGUCCCGUACGGAACG [G48A U54A],0.692
2,GUUCCGUUGGCGUAAUGGUAACGCGUCUCCCUCCUAAGGAGAAGACUACGGCUCCGAGUCCCGUACGGAACG [G48A G52C U54C],0.542
3,GUUCCGUUGGCGUAAUGGUAACGCGUCUCCCUCCUAAGGAGAAGACUACGAGUUCGAGUCCCGUACGGAACG [G48A G51A],1.04
4,GUUCCGUUGGCGUAAUGGUAACGCGUCUCCCUCCUAAGGAGAAGACUACAGGUUCGAGUCCCGUACGGAACG [G48A G50A],0.973
5,GUUCCGUUGGCGUAAUGGUAACGCGUCUCCCUCCUAAGGAGAAGACUACGGGUUCGUGUCCCGUACGGAACG [G48A A57U],0.649
6,GUUCCGUUGGCGUAAUGGUAACGCGUCUCCCUCCUAAGGAGAAGACGGCGGAUUCGAGUCCCGUACGGAACG [U47G G52A],≤ 0.5
7,GUUCCGUUGGCGUAAUGGUAACGCGUCUCCCUCCUAAGGAGAAGACUACGGGUUCAAGUCCCGUGCGGAACG [G48A G56A A65G],0.718
8,GUUCCGUUGGCGUAAUGGUAACGCGUCUCCCUCCUAAGGAGAAGACUACGGGUUCGAGUCCCGUACGCAACG [G48A G68C],0.985
9,GUUCCGUUGGCGUAAUGGUAACGCGUCUCCCUCCUAAGGAGAAGACCGCGGGUUCGAGUCCCGCACGGAACG [U47C U64C],0.926
10,GUUCCGUUGGCGUAAUGGUAACGCGUCUCCCUCCUAAGGAGAAGACCGCGGGUUCGAGUCCCGUGCGCAACG [U47C A65G G68C],0.546
11,GUUCCGUUGGCGUAAUGGUAACGCGUCUCCCUCCUAAGGAGAAGACCGAGGGUUCGAGUCCCGUGCGGAACG [U47C C49A A65G],≤ 0.5
12,GUUCCGUUGGCGUAAUGGUAACGCGUCUCCCUCCUAAGGAGAAGACUACGGGUUCGAGUCCCGUACGGAUCG [G48A A70U],1.04
13,GUUCCGUUGGCGUAAUGGUAACGCGUCUCCCUCCUAAGGAGAAGACUACGGGUUCGAGUCCCGUACGGACCG [G48A A70C],0.956
14,GUUCCGUUGGCGUAAUGGUAACGCGUCUCCCUCCUAAGGAGAAGACUACGGGUUCGAGUCCCGUAAGUACCG [G48A C66A G68U A70C],≤ 0.5
15,GUUCCGUUGGCGUAAUGGUAACGCGUCUCCCUCCUAAGGAGAAGACCGCGGGUUCGAUUCCCAUUCGGAACG [U47C G58U G63A A65U],≤ 0.5
16,GUUCCGUUGGCGUAAUGGUAACGCGUCUCCCUCCUAAGGAGAAGACGGCGGGUUCGUGUACCGUACGGAACG [U47G A57U C60A],0.555
17,GUUCCGUUGGCGUAAUGGUAACGCGUCUCCCUCCUAAGGAGAAGACGGCGGGUCCGAGUCCCGUACGGAACG [U47G U54C],0.504
18,GUUCCGUUGGCGUAAUGGUAACGCGUCUCCCUCCUAAGGAGAAGACUACGGGUUCGAGUCGCGUACGGCACG [G48A C61G A69C],0.603
19,GUUCCGUUGGCGUAAUGGUAACGCGUCUCCCUCCUAAGGAGAAGACUACGGGUCCGAGUCCCGUAUGGAACG [G48A U54C C66U],≤ 0.5
